Data on 23 molecules can be found in ChEMBL document CHEMBL4312032, “Design and synthesis of α-phenoxy-N-sulfonylphenyl acetamides as Trypanosoma brucei Leucyl-tRNA synthetase inhibitors” (Eur J Med Chem, 2020).

pIC50: −log10 of the molar value. The source made the active and inactive calls. The calls are words filed in the database; no cut-off is given here.

The test system of one test is Trypanosoma brucei brucei. As to the kind of experiment: Antitrypanosomal activity against bloodstream form of Trypanosoma brucei brucei 221 assessed as parasite growth inhibition incubated for 72 hrs by resazurin staining based assay. In kind it is functional, organism-based. As to conditions: Trypanosoma brucei, 221, 72 h. In short, it runs like this:
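Bloodstream-form T. b. brucei 221 kept in log phase in HMI-11 at 37 °C, 5% CO2, and seeded from a 2×10⁵/mL (2-fold) suspension. Compounds were serially diluted in DMSO and tested in triplicate for 72 h. Resazurin was then added for 5 h more. Fluorescence was read at ex 544/em 590 nm.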
In the case of `CC(C)C[C@H](N)C(=O)NS(=O)(=O)c1cccc(NC(=O)COc2ccc(-c3ccccc3)cc2)c1`, the pIC50 was 4.48.

System in another test: not listed separately
As to the kind of experiment: Inhibition of Trypanosoma brucei LeuRS expressed in Escherichia coli BL21 (DE3)-RIPL cells assessed as decrease in [14C]-Leucine tRNA synthesis incubated for 20 mins in presence of [14C]leucine followed by incubation with ATP for 15 mins by liquid scintillation counting method.
Details: not given
Put shortly:
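T. brucei LeuRS was expressed in E. coli BL21(DE3)-RIPL. Reactions held 50 mM HEPES-KOH pH 7.8, 5 mM MgCl₂, 45 mM KCl, 1 mM DTT, 0.02% BSA, 0.4 mg/mL tRNA and [¹⁴C]leucine. They were preincubated 20 min at 37 °C without ATP, then run 15 min after adding 4 mM ATP. Three aliquots were spotted on filter paper and averaged for IC50.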
`O=C(COc1ccc(Br)cc1Cl)Nc1ccc(S(=O)(=O)NC(=O)[C@H](Cc2ccccc2)NC(=O)OCc2ccccc2)cc1`: the pIC50 was 3.94.

For the molecule `CC(C)C[C@H](N)C(=O)NS(=O)(=O)c1cccc(NC(=O)COc2ccc([N+](=O)[O-])cc2)c1`, the pIC50 was 5.17.

In the case of `COc1ccc(OCC(=O)Nc2cccc(S(=O)(=O)NC(=O)[C@@H](N)CC(C)C)c2)cc1`, the pIC50 was 5.45.

Turning to `CC(C)C[C@H](N)C(=O)NS(=O)(=O)c1cccc(NC(=O)COc2ccccc2)c1`, the pIC50 was 5.26.

Consider `CC(C)C[C@H](N)C(=O)NS(=O)(=O)c1cccc(NC(=O)COc2cccc(-c3ccccc3)c2)c1`, for which the pIC50 was 6.15.

For `NC(=O)CC[C@H](N)C(=O)NS(=O)(=O)c1ccc(NC(=O)COc2ccc(Br)cc2Cl)cc1`, the pIC50 is 3.54.

Consider `CC(C)(C)OC(=O)N[C@@H](CCC(=O)OCc1ccccc1)C(=O)NS(=O)(=O)c1ccc(NC(=O)COc2ccc(Br)cc2Cl)cc1`, for which the pIC50 was 4.01.

On to `N[C@@H](Cc1ccccc1)C(=O)NS(=O)(=O)c1ccc(NC(=O)COc2ccc(Br)cc2Cl)cc1`, for which the pIC50 is below 3.00.

Regarding `CC[C@H](C)[C@H](N)C(=O)NS(=O)(=O)c1ccc(NC(=O)COc2ccc(Br)cc2Cl)cc1`, the pIC50 is below 3.00.

As for `CC(C)(C)OC(=O)N[C@@H](Cc1ccccc1)C(=O)NS(=O)(=O)c1ccc(NC(=O)COc2ccc(Br)cc2Cl)cc1`, the pIC50 was 3.55.

For `CC(C)C[C@H](NC(=O)OC(C)(C)C)C(=O)NS(=O)(=O)c1ccc(NC(=O)COc2ccc(Br)cc2Cl)cc1`, the pIC50 was 3.39.

As to `CCOC(=O)CC[C@H](N)C(=O)NS(=O)(=O)c1ccc(NC(=O)COc2ccc(Br)cc2Cl)cc1`, the pIC50 is below 3.00.

In the case of `CC[C@H](C)[C@H](NC(=O)OC(C)(C)C)C(=O)NS(=O)(=O)c1ccc(NC(=O)COc2ccc(Br)cc2Cl)cc1`, the pIC50 was 3.46.

Turning to `CC(C)C[C@H](NC(=O)OCc1ccccc1)C(=O)NS(=O)(=O)c1ccc(NC(=O)COc2ccc(Br)cc2Cl)cc1`, the pIC50 was 3.96.

Consider `CC(C)C[C@H](N)C(=O)NS(=O)(=O)c1ccc(NC(=O)COc2ccc(Br)cc2Cl)cc1`, for which the pIC50 is 4.42.

As for `NS(=O)(=O)c1ccc(NC(=O)COc2ccc(Br)cc2Cl)cc1`, the pIC50 was 3.72.

With `NS(=O)(=O)c1ccc(NC(=S)NC(=O)COc2ccc(Br)cc2Cl)cc1`, the pIC50 is 3.76.

Consider `N[C@@H](CCC(=O)O)C(=O)NS(=O)(=O)c1ccc(NC(=O)COc2ccc(Br)cc2Cl)cc1`, for which the pIC50 was 3.37.

`COc1cccc(OCC(=O)Nc2cccc(S(=O)(=O)NC(=O)[C@@H](N)CC(C)C)c2)c1`: the pIC50 was 5.57.

`CC(C)C[C@H](N)C(=O)NS(=O)(=O)c1cccc(NC(=O)COc2ccc(-c3ccccc3)cc2)c1`: the pIC50 was 5.14.

In the case of `O=C(COc1ccc(Br)cc1Cl)Nc1ccc(S(=O)(=O)NC(=O)c2ccco2)cc1`, the pIC50 is 3.60.

As to `CC(C)(C)OC(=O)N[C@@H](CCC(N)=O)C(=O)NS(=O)(=O)c1ccc(NC(=O)COc2ccc(Br)cc2Cl)cc1`, the pIC50 is 3.16.

In the case of `CC(C)C[C@H](N)C(=O)NS(=O)(=O)c1cccc(NC(=O)COc2ccccc2Cl)c1`, the pIC50 is 5.24.

In the next test the test system is Trypanosoma brucei. Kind of test: Potency index, ratio of IC50 of 2-(4-bromo-2-chlorophenoxy)-N-(4-sulfamoylphenylcarbamothioyl)acetamide to IC50 of compound for inhibition of Trypanosoma brucei LeuRS expressed in Escherichia coli BL21 (DE3)-RIPL cells in presence of [14C]leucine incubated for 20 mins followed by incubation with ATP for 15 mins by liquid scintillation counting method.
Details: not given
Consider `CC(C)C[C@H](N)C(=O)NS(=O)(=O)c1cccc(NC(=O)COc2cccc(-c3ccccc3)c2)c1`, for which the Ratio IC50 is 250.

As for `CC(C)C[C@H](N)C(=O)NS(=O)(=O)c1ccc(NC(=O)COc2ccc(Br)cc2Cl)cc1`, the Ratio IC50 turned out to be 5.

The subject of a further test is Trypanosoma brucei brucei. Kind of test: Antitrypanosomal activity against bloodstream form of Trypanosoma brucei brucei 221 assessed as parasite growth inhibition at 22 uM incubated for 72 hrs by resazurin staining based assay.
Details: not given
It counts as functional, organism-based.
As to `CC(C)C[C@H](N)C(=O)NS(=O)(=O)c1cccc(NC(=O)COc2ccc(-c3ccccc3)cc2)c1`, the inhibition result is “Active”.
